VIM-2 inhibitor = inhibitors of Pseudomonas aeruginosa VIM-2 metallo-beta-lactamase | AID 1527 | 290,000 compounds, 0.89% hits | inhibition, % at 5.6 µM | purified VIM-2, nitrocefin hydrolysis, epi-absorbance fluorescence;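 active = inhibition above the mean of all tested compounds plus 3 SD, cutoff set per screening run, cut at about 7.5% in these data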;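 note: red hydrolysis product quenches plate fluorescence so inhibitors raise well fluorescence; 0% = enzyme with DMSO and 100% = DMSO without enzyme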
pPAFAH inh = inhibitors of human plasma PAF acetylhydrolase (pPAFAH); recombinant pPAFAH, FP-rhodamine probe fluorescence polarization; inhibition, % at 3.39 µM; 330,000 compounds, 1.5% hits; AID 463082;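 active = inhibition above the mean inhibition across the screen plus 3 SD, cut at about 25% in these data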;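 note: inhibitors block binding of the rhodamine activity-based probe so polarization drops; 0% = enzyme with DMSO and 100% = wells lacking pPAFAH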
Target sequence (Q13093 whole entry, looked up): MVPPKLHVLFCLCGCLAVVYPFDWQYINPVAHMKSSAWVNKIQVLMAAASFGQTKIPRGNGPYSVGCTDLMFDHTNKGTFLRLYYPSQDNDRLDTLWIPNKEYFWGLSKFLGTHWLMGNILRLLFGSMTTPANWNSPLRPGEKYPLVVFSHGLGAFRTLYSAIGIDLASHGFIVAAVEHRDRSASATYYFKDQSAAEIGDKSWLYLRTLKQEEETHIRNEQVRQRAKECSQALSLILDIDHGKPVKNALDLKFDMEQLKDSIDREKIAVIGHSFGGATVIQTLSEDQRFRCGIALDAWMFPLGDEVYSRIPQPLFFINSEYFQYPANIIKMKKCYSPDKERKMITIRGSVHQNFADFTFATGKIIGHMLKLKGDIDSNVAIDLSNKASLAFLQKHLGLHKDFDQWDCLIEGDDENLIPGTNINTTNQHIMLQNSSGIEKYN
PAFAH1B2 FP inh = PAFAH1B2 (human) inhibition | P68402 | 340,000 compounds, 1.2% hits | AID 492953 | recombinant PAFAH1B2, FP-rhodamine activity probe, fluorescence polarization | inhibition, % at 3.39 µM;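 active = inhibition above the mean of all tested compounds plus 3 SD, cut at about 24% in these data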;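 note: 0% = enzyme with DMSO and 100% = wells lacking PAFAH1B2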
IMP-1 inhibitor = inhibitors of Pseudomonas aeruginosa IMP-1 metallo-beta-lactamase | purified IMP-1, nitrocefin hydrolysis, epi-absorbance fluorescence | inhibition, % at 5.6 µM | 290,000 compounds, 0.45% hits;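 active = inhibition above the mean plus 3 SD of all compounds in the same screening run, cut at about 4.5% in these data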;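 note: 0% = IMP-1 with DMSO and 100% = DMSO wells lacking enzyme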
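System: purified IMP-1 / Input: IMP-1 dispensed at 0.2 nM / Medium: 50 mM HEPES pH 7.1, 50 µM ZnSO4, 0.05% Brij 35 / Timing: 15 min enzyme–compound preincubation, then 25 min nitrocefin reaction, 25 °C / Technique: plate fluorescence quenching by hydrolysis product, ex 480/em 530 nm / Repeats: singlicate testing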
PAFAH1B3 FP inh = inhibitors of human PAFAH1B3. Q15102. recombinant PAFAH1B3, FP-rhodamine probe, fluorescence polarization. inhibition, % at 3.39 µM. 340,000 compounds, 0.28% hits;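 active = inhibition above the screen-wide average of all tested compounds plus 3 SD, cut at about 25% in these data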;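 note: 0% = enzyme with DMSO only and 100% = wells lacking PAFAH1B3 protein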
PAFAH2 inh = inhibitors of human PAFAH2; recombinant PAFAH2, FP-rhodamine activity probe, fluorescence polarization; 340,000 compounds, 0.99% hits; inhibition, % at 3.39 µM; AID 492956;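 active = inhibition above the mean over all tested compounds plus 3 SD, cut at about 30% in these data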;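 note: inhibitors block probe labeling of enzyme so polarization drops; 0% = enzyme with DMSO and 100% = wells lacking PAFAH2 protein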
Starred values were filed as active, the others as inactive; nt = not tested or not shown. Compounds with a hit are over-represented: about 3.6% of the library has one in this group of screens.

SMILES	VIM-2 inhibitor	pPAFAH inh	PAFAH1B2 FP inh	IMP-1 inhibitor	PAFAH1B3 FP inh	PAFAH2 inh
CCOc1ccc2c(c1)c(C(C)=O)c(C)n2-c1ccccc1	-3	26*	0	-1	3	-7
O=C(N/N=C/c1ccc(Cl)cc1Cl)c1ccc2nc[nH]c2c1	-1	-5	2	8.8*	11	4
COc1ccc(CN2C(=O)c3ccccc3C2C(=O)NC2CCCC2)c(OC)c1 (configuration not stated)	-2	1	6	-2	-1	3
O=c1[nH]c(CSc2nc3ccccc3s2)nc2ccccc12	-1	-1	31*	-2	3	-1
O=C(Nc1nc2ccccc2[nH]1)C1CC1	-3	-1	-1	-3	2	3
COc1ccc(CNC(=O)CCC2N=C3c4ccccc4N=C(SCC(=O)NCC4CCCO4)N3C2=O)cc1 (configuration not stated)	-1	-1	6	-3	1	-2
O=C(Cn1cnc2c(cnn2-c2ccc(Cl)cc2)c1=O)NCCc1ccccc1	-2	1	3	-2	-1	-3
CC(=O)c1ccc(NC(=O)C(C)O/N=C(\N)c2ccccc2)cc1 (configuration not stated)	nt	-8	-1	nt	15	-4
CN1C/C(=C/c2ccccc2[N+](=O)[O-])C(=O)/C(=C\c2ccccc2[N+](=O)[O-])C1	nt	nt	7	nt	7	7
C=CCn1c(SCC(=O)c2ccc(O)c(O)c2)nnc1-c1ccccc1OC	7	27*	7	0	13	22
CC(C)(C)[C@H]1COC(=O)[C@@H](Cc2ccc(F)cc2)C/C=C\C[C@@H](CC(=O)N[C@H](CO)Cc2ccccc2)C(=O)N1	nt	6	66*	nt	-6	-5
O=C(N/C(=C/c1ccco1)C(=O)N1CCCCCC1)c1ccccc1	-5	3	-1	-5	2	3
COc1ccc(C)cc1NC(=O)C(c1ccccc1)N1CCN(CC(=O)NC2CC2)CC1 (configuration not stated)	nt	nt	3	nt	6	8
COC(=O)C1=C[C@@H](C(=O)OC)[C@@H]2C3=C(C(=O)C2(C)C)[C@H](C)n2c(=O)n(-c4ccccc4)c(=O)n2[C@@H]3C1	nt	3	-6	nt	-10	8
NC(=O)C1=C[C@@H](c2csc3ccccc23)C[C@@H](OCCCCO)O1	3	2	6	6.3*	0	-4
COc1cc(N=Nc2ccc(C(=O)N(C)C)cc2)c(C)cc1N	nt	nt	7	nt	9	-3
O=C(O)c1ccc(-c2ccc(/C=C3\NC(=O)N(Cc4ccc(Cl)cc4)C3=O)o2)cc1Cl	0	nt	8	-5	22	30*
CC(C)(C)OC(=O)N1CCC(C(=O)Nc2cccc(C(=O)N3CCCC3)c2)CC1	nt	nt	5	nt	9	-3
C#CCOCCOCCOCCNc1nc(N2CCOCC2)nc(N2CCN(C(=O)[C@H](CO)n3cc([C@@H](N)C(C)C)nn3)CC2)n1	nt	-2	1	nt	10	-9
Oc1cccc(Nc2nc(O)c(/C=C3\C=Nc4ccccc43)s2)c1	-2	28*	15	-3	-249	-21
CCOC(=O)c1c[nH]c2c(Cl)ccc(Cl)c2c1=O	8.6*	4	-2	0	2	-1
COc1ccccc1NS(=O)(=O)c1cc(NC(=O)Nc2ccc(Cl)cc2Cl)ccc1N1CCCCC1	1	34*	14	0	7	-26
O=C(Cc1ccc(Cl)cc1)NCCc1cnc[nH]1	-2	2	1	-3	10	-1
Cn1c(NCCc2ccccc2)cc(=O)n(C)c1=O	0	1	2	2	5	1
Cn1c(=O)c2nc(-c3ccccc3)oc2c2ccccc21	2	1	0	-3	0	13
O=C(CSc1nnnn1-c1ccc(F)cc1)c1ccc(O)c(O)c1	3	31*	9	-2	4	19
COc1ccc(/C=N/NC(=O)c2ccc(-c3ccccc3)cc2)cc1O	-3	8	-1	-5	-12	-4
CCCC[C@@H](CN[C@H](C)CNC)NCC1CCC(C(C)(C)C)CC1 (some centres not stated)	-3	0	nt	4	nt	nt
COc1ccc(C(=O)NC23CC4CC(CC(C4)C2)C3)cc1	-1	0	9	-2	5	12
